The values that follow come from ChEMBL document CHEMBL1165931, “Cytotoxic indole alkaloids from Melodinus tenuicaudatus” (J Nat Prod, 2010).

The structures appear in SMILES notation. A value given as a limit tells only on which side of the number the result lay.

Format in all cases: functional, cell-based
The subject of one assay is MCF7. Nature of the assay: Cytotoxicity against human MCF7 cells after 48 hrs by MTT assay. A digest of the protocol:
(§1)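 Cells grown in RPMI-1640 or DMEM with 10% FBS at 37 °C under 5% CO2. Adherent lines (A-549, MCF-7, SMMC-7721, SW480) were left to attach for 12 h before dosing; suspension HL-60 was seeded just before dosing at 1 × 10^5 cells/mL. Compounds were given in DMSO at 0.0625, 0.32, 1.6, 8 and 40 µmol, in triplicate, for 48 h. Read-out by MTT; cisplatin and vinorelbine were positive controls.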

The test system of another assay is SW480. The assay is described as follows: Cytotoxicity against human SW480 cells after 48 hrs by MTT assay. A digest of the protocol: as §1
A general note: Formazan colour is commonly taken as a measure of viable cells.

In another assay the test system is SMMC-7721. The assay is described as follows: Cytotoxicity against human SMMC7721 cells after 48 hrs by MTT assay. A digest of the protocol:
as §1

The subject of another assay is A549. The assay is described as follows: Cytotoxicity against human A549 cells after 48 hrs by MTT assay. A digest of the protocol: as §1
The next assay deals with HL-60. The assay is described as follows: Cytotoxicity against human HL60 cells after 48 hrs by MTT assay. A digest of the protocol: as §1

With `CC[C@]12C=CCN3CCc4c(n(c5ccccc45)[C@@H](c4ccc5c(c4)[C@@]46CCN7CC=C[C@@]8(C[C@@H](C(=O)OC)[C@]4(N5)[C@@H]8C)[C@H]76)C1)[C@@H]32`, the IC50 was determined as 2.9 µmol with MCF7; 1.4 µmol in the assay with SW480; 3.2 µmol in the assay on SMMC-7721; 4.8 µmol in the assay with A549; 1.1 µmol with HL-60.

Consider `CC[C@]12C=CCN3CCc4c(n(c5ccccc45)[C@@H](OC)C1)[C@@H]32`, for which the IC50 was 29.3 µmol with MCF7; 32.2 µmol in the assay on SW480; 22.1 µmol in the assay on SMMC-7721; above 40 µmol in the assay with A549; 15.9 µmol in the assay with HL-60.

With `CC[C@]12C=CCN3CC[C@]4(C(=C(C(=O)OC)C1)Nc1cc(OC)ccc14)[C@@H]32`, the IC50 turned out to be 2.1 µmol in the assay with MCF7; 12.7 µmol with SW480; 13.1 µmol in the assay on SMMC-7721; 12.8 µmol in the assay on A549; 0.2 µmol with HL-60.

For `CC[C@]12C=CCN3CC[C@]4(C(=C(C(=O)OC)C1)Nc1cc5c(cc14)[C@@H]1[C@H](O5)[C@@H](O)[C@@]4(CC)CC(C(=O)OC)=C5Nc6ccccc6[C@@]56CCN1[C@@H]46)[C@@H]32` [MELODININE K], the IC50 in the assay with MCF7 was 2.7 µmol; with SW480 it was 5.7 µmol; in the assay with SMMC-7721, 3 µmol; in the assay on A549, 5 µmol; in the assay with HL-60, 0.1 µmol.

`COC(=O)[C@@H]1C[C@@]23C=CCN4CC[C@@]5(c6ccccc6N[C@]15[C@@H]2C)[C@@H]43` [VINDOLININE]: the IC50 in the assay with MCF7 worked out at 21.9 µmol; in the assay with SW480, 15.2 µmol; in the assay with SMMC-7721 it was 20.7 µmol; in the assay with A549, 26.3 µmol; in the assay with HL-60, 6.8 µmol.

`CCC1=C[C@@H]2CN(C1)Cc1c([nH]c3ccccc13)[C@@](C(=O)OC)(c1cc3c(cc1OC)N(C)[C@H]1[C@@](O)(C(=O)OC)[C@H](OC(C)=O)[C@]4(CC)C=CCN5CC[C@]31[C@@H]54)C2` [VINORELBINE]: the IC50 is 17.2 µmol with MCF7; above 40 µmol in the assay with SW480; 4.7 µmol with SMMC-7721; 26.1 µmol in the assay on A549; below 0.06 µmol in the assay on HL-60.
